Measurements taken from ChEMBL document CHEMBL4680104, “Structure-Based Optimization of Small-Molecule Inhibitors for the β-Catenin/B-Cell Lymphoma 9 Protein-Protein Interaction” (J Med Chem, 2018).
Calls of active or inactive are those of the source. The rule behind the calls is not given here.

Columns and labels:
[1] = target: T1, beta-catenin-B-cell lymphoma 9 protein complex (Homo sapiens, UniProt P35222); test: Inhibition of protein interaction between C-terminal 6x-histidine tagged full-length beta-catenin (1 to 781 residues) (unknown origin)/N-terminal biotinylated human BCL9 ( 350 to 375 residues) incubated for 1 hr by Alpha-screen competitive inhibition assay; type: protein-complex assay
T1 sequence (P35222 whole entry): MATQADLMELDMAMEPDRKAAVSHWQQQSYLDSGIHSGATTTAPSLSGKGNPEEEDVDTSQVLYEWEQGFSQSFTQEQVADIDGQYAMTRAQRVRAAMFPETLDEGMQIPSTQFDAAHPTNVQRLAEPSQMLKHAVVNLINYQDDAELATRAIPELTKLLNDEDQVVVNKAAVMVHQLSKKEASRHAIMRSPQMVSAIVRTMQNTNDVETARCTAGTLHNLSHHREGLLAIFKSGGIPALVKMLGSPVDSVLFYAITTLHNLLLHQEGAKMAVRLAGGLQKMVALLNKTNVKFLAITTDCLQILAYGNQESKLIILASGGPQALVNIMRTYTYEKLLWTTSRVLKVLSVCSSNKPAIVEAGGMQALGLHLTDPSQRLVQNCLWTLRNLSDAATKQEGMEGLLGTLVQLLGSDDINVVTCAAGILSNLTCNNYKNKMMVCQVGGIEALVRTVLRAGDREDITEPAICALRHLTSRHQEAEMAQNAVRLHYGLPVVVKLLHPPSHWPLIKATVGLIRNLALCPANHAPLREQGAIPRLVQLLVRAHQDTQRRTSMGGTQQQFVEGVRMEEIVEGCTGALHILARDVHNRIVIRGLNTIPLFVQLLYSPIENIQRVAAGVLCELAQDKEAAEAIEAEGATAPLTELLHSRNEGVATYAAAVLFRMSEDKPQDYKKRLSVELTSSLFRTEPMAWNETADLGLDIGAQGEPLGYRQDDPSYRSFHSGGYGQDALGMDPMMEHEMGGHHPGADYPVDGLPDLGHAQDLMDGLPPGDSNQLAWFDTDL
T1 sequence (O00512 whole entry): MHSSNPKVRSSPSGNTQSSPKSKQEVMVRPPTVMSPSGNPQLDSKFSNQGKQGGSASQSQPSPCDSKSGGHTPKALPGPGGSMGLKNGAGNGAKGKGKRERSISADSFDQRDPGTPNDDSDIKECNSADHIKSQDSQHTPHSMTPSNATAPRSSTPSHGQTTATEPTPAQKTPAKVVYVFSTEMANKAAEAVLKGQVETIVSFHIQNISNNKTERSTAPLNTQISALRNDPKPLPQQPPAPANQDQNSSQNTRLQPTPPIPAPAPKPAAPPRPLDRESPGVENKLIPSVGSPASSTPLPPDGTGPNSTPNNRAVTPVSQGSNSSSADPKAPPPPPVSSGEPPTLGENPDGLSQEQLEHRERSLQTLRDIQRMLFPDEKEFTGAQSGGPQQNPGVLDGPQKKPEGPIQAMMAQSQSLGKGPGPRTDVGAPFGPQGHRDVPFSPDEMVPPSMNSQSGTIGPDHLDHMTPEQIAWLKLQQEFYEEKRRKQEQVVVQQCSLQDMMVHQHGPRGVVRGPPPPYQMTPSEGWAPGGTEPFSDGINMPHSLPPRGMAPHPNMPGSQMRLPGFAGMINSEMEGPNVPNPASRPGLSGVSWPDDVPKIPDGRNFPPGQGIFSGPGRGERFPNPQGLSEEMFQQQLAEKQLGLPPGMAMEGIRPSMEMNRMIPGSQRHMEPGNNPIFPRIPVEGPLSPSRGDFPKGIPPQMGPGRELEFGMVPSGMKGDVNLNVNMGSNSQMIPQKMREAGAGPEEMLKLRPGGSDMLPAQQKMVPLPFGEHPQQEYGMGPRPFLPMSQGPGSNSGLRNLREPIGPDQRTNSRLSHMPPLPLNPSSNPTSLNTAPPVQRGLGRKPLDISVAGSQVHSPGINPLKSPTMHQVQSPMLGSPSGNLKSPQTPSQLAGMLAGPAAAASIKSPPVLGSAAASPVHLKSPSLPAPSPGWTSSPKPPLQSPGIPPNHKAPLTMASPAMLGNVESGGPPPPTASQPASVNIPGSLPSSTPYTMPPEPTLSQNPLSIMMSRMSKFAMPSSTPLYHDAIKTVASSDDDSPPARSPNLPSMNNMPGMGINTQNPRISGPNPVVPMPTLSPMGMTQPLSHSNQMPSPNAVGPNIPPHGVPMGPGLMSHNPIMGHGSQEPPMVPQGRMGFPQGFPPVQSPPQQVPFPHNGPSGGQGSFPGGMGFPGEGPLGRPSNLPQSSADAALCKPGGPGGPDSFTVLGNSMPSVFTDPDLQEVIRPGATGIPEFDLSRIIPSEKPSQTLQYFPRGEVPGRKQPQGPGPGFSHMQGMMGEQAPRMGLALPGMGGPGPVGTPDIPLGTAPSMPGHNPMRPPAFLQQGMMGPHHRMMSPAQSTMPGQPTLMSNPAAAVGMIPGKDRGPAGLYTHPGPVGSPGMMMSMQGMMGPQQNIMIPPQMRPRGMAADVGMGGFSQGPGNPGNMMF
Method in brief: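 Full-length β-catenin (residues 1–781) with a C-terminal His6 tag was expressed in E. coli BL21(DE3) after IPTG induction at 20 °C. It was purified by Ni-NTA, anion-exchange and size-exclusion chromatography. For the assay, 40 nM β-catenin was preincubated for 30 min at 4 °C with 5 nM biotinylated BCL9 or 10 nM biotinylated E-cadherin. Inhibitor was then added for 1 h at 4 °C, followed by 10 μg/mL donor and acceptor beads for 1 h at 4 °C. IC50 was obtained by nonlinear fit and converted to Ki by the Nikolovska-Coleska method. Triplicate, mean ± SD.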

SW480 [2] = test: Cytotoxicity in human SW480 cells assessed as reduction in cell viability incubated for 72 hrs by MTS assay; type: functional, cell-based; settings: SW480, 72 h
Method in brief: (§1)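 Cells seeded at 5 × 10^3 cells/well, kept overnight at 37 °C, then exposed to inhibitors at various concentrations for 72 h. Viability read with a freshly mixed PMS (0.92 mg/mL) : MTS (2 mg/mL) reagent at 1:19, incubated 3 h at 37 °C, A490 measured. […] Triplicate; mean ± SD.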

SW480 [3] = test: Cytotoxic activity in human SW480 cells at 50 to 100 uM incubated for 4 hrs by LDH release assay; type: cell-based; settings: sw480, 4 h, dose 50-100 µM
Method in brief: (§2)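 SW480 cells were seeded at 2 × 10^4 cells/well and kept overnight at 37 °C. They were then exposed to a range of inhibitor concentrations for 4 h. LDH in the culture supernatant was measured with a diagnostic kit by absorbance at 490 nm. Percent cytotoxicity was calculated from experimental release against maximum release, with background subtracted. Run in triplicate.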

MDA-MB-231 = test: Cytotoxicity in human MDA-MB-231 cells assessed as reduction in cell viability incubated for 72 hrs by MTS assay; type: functional, cell-based; settings: MDA-MB-231, 72 h
Method in brief: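 Triple-negative breast cancer line seeded at 5 × 10^3 cells/well, held overnight at 37 °C, then exposed to inhibitor over a concentration range for 72 h. Viability read out with a fresh 1:19 mix of PMS (0.92 mg/mL) and MTS (2 mg/mL), incubated 3 h at 37 °C, A490 measured.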

A549 = test: Cytotoxicity in human A549 cells assessed as reduction in cell viability incubated for 72 hrs by MTS assay; type: functional, cell-based; settings: A549, 72 h; method in brief: as §1
[4] = target: T1, beta-catenin-B-cell lymphoma 9 protein complex; test: Inhibition of protein interaction between beta-catenin (unknown origin)/BCL9 in HEK293 cells transfected with beta-catenin assessed as reduction in Wnt/beta-catenin transactivation incubated for 24 hrs by Wnt-responsive TOP-Flash luciferase reporter assay; type: cell-based
Method in brief: (§3)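 HEK293 cells were cotransfected using FuGENE6 with 45 ng TOPFlash or FOPFlash reporter, 135 ng pcDNA3.1-β-catenin and 20 ng pCMV-RL normalization reporter. After 24 h in DMEM with 10% FBS at 37 °C, inhibitors or DMSO were added for 24 h. Reporter activity was read with a dual luciferase system, normalized, and compared with DMSO-treated cells. Triplicate.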

[5] = target: T1, beta-catenin-B-cell lymphoma 9 protein complex; test: Inhibition of protein interaction between beta-catenin (unknown origin)/BCL9 in human SW480 cells transfected with beta-catenin assessed as reduction in Wnt/beta-catenin transactivation incubated for 24 hrs by Wnt-responsive TOP-Flash luciferase reporter assay; type: cell-based
[6] = target: T2, beta-catenin-B-cell lymphoma 9 protein complex (Homo sapiens) (UniProt P35222+O00512); test: Inhibition of protein interaction between beta-catenin (unknown origin)/BCL9 in HEK293 cells transfected with beta-catenin assessed as reduction in Wnt/beta-catenin transactivation incubated for 24 hrs by Wnt-responsive FOP-Flash luciferase reporter assay; type: cell-based; method in brief: as §3
[7] = target: T2, beta-catenin-B-cell lymphoma 9 protein complex (Homo sapiens); test: Inhibition of protein interaction between beta-catenin (unknown origin)/BCL9 in human HEK293 cells transfected with beta-catenin assessed as reduction in Wnt/beta-catenin transactivation incubated for 24 hrs by Wnt-responsive FOP-Flash luciferase reporter assay
HCT-116 = test: Cytotoxicity in human HCT-116 cells assessed as reduction in cell viability incubated for 72 hrs by MTS assay; type: functional, cell-based; settings: HCT-116, 72 h; method in brief: as §1
SW480 [8] = test: Cytotoxic activity in human SW480 cells at 800 uM incubated for 4 hrs by LDH release assay; type: cell-based; settings: sw480, 4 h; method in brief: as §2

Row | SMILES | Ki [1] | IC50 [4] | IC50 [5] | inhibition [6] | inhibition [7] | IC50 (SW480 [2]) | Activity (SW480 [3]) | IC50 (MDA-MB-231) | IC50 (A549) | IC50 (HCT-116) | Activity (SW480 [8])
1 | Cl.Cl.O=C(Nc1cnc(O[C@H]2CCNC2)c(-c2ccc(F)cc2)c1)c1ccc(O[C@H]2CCNC2)c(-c2ccc(F)c(F)c2)c1 | 8.2 µM | 10 µM | 7.7 µM | Active | Active | 1.7 µM | Toxic | 3.1 µM | 29 µM | – | –
2 | Cl.Cl.O=C(Nc1ccc(O[C@H]2CCNC2)c(-c2ccccc2C(F)(F)F)c1)c1ccc(O[C@H]2CCNC2)c(-c2ccc(F)c(F)c2)c1 | 3.8 µM | – | – | – | – | 2.6 µM | Toxic | – | – | – | –
3 | Cl.Cl.NC(=O)c1ccc(-c2cc(NC(=O)c3ccc(O[C@H]4CCNC4)c(-c4ccc(F)c(F)c4)c3)ccc2O[C@H]2CCNC2)cc1 | 4.7 µM | – | – | – | – | 160 µM | – | – | – | – | Non-Toxic
4 | Cl.Cl.O=C(Nc1ccc(O[C@H]2CCNC2)c(-c2ccc(F)cc2)c1)c1ccc(O[C@H]2CCNC2)c(C2=CCCCC2)c1 | 7.1 µM | – | 8.7 µM | Active | Active | 3.7 µM | Toxic | 3.4 µM | – | 6.9 µM | –
5 | Cl.Cl.O=C(Nc1ccc(O[C@H]2CCNC2)c(-c2ccc(F)nc2)c1)c1ccc(O[C@H]2CCNC2)c(-c2ccc(F)c(F)c2)c1 | 16 µM | – | – | – | – | 15 µM | Toxic | – | – | – | –
6 | Fc1ccc(-c2cc(-c3cnc4cc(O[C@H]5CCNC5)c(-c5ccc(F)c(F)c5)cc4c3)ccc2O[C@H]2CCNC2)cc1 | 2.2 µM | 14 µM | 7.9 µM | Active | Active | 1.7 µM | – | 3.1 µM | 7.5 µM | 2.2 µM | –
7 | Cl.Cl.O=C(Nc1ccc(O[C@H]2CCNC2)c(-c2ccc(F)cc2)c1)c1ccc(O[C@H]2CCNC2)c(C2CCCCC2)c1 | 14 µM | – | – | – | – | 6.6 µM | Toxic | – | 3.8 µM | 3.8 µM | –
8 | Cl.Cl.O=C(Nc1cnc(O[C@H]2CCNC2)c(-c2ccc(F)cc2)c1)c1cnc(O[C@H]2CCNC2)c(-c2ccc(F)c(F)c2)c1 | 7.3 µM | – | – | – | – | 9.9 µM | Toxic | – | – | – | –
9 | Cl.Cl.O=C(Nc1ccc(O[C@H]2CCNC2)c(-c2ccc(F)cc2)c1)c1ccc(O[C@H]2CCNC2)c(-c2ccc(F)nc2)c1 | 19 µM | – | – | – | – | 21 µM | Non-Toxic | – | – | – | –

Further lines, with some results ahead:

Row | Ki [1] | IC50 [4] | IC50 [5] | inhibition [6] | inhibition [7] | SMILES | IC50 (SW480 [2]) | Activity (SW480 [3]) | IC50 (MDA-MB-231) | IC50 (A549) | IC50 (HCT-116) | Activity (SW480 [8])
10 | 6.5 µM | – | – | – | – | Cc1ccc(-c2cc(NC(=O)c3ccc(O[C@H]4CCNC4)c(-c4ccc(F)c(F)c4)c3)ccc2O[C@H]2CCNC2)cc1.Cl.Cl | 1.6 µM | Toxic | – | – | – | –
11 | 3.1 µM | – | – | – | – | Cc1cccc(-c2cc(NC(=O)c3ccc(O[C@H]4CCNC4)c(-c4ccc(F)c(F)c4)c3)ccc2O[C@H]2CCNC2)c1.Cl.Cl | 2.2 µM | Toxic | 1.4 µM | 4.5 µM | 1.4 µM | –
12 | 4.2 µM | > 25 µM | – | – | – | Cl.Cl.N#Cc1cccc(-c2cc(NC(=O)c3ccc(O[C@H]4CCNC4)c(-c4ccc(F)c(F)c4)c3)ccc2O[C@H]2CCNC2)c1 | 4.3 µM | Toxic | – | – | – | –
13 | 5.9 µM | – | – | – | – | CS(=O)(=O)Nc1cccc(-c2cc(NC(=O)c3ccc(O[C@H]4CCNC4)c(-c4ccc(F)c(F)c4)c3)ccc2O[C@H]2CCNC2)c1.Cl.Cl | 95 µM | – | – | – | – | Non-Toxic
14 | 3.8 µM | > 25 µM | – | – | – | Cl.Cl.N#Cc1ccc(-c2cc(NC(=O)c3ccc(O[C@H]4CCNC4)c(-c4ccc(F)c(F)c4)c3)ccc2O[C@H]2CCNC2)cc1 | 6.1 µM | Toxic | – | – | – | –
15 | 5.6 µM | – | – | – | – | Cl.Cl.NC(=O)c1cccc(-c2cc(NC(=O)c3ccc(O[C@H]4CCNC4)c(-c4ccc(F)c(F)c4)c3)ccc2O[C@H]2CCNC2)c1 | 190 µM | – | – | – | – | Non-Toxic
16 | 5.9 µM | – | 5.2 µM | Active | Active | Cc1ccccc1-c1cc(NC(=O)c2ccc(O[C@H]3CCNC3)c(-c3ccc(F)c(F)c3)c2)ccc1O[C@H]1CCNC1.Cl.Cl | 1.2 µM | Toxic | 3.1 µM | 23 µM | 5.7 µM | –
